{"source": "ChEMBL document CHEMBL4406880", "about": "“Design, synthesis, and bioactivity of dihydropyrimidine derivatives as kinesin spindle protein inhibitors” (Bioorg Med Chem, 2019)", "assay_type_in_all_cases": "functional", "key": {"SNB-75 [1]": {"system": "SNB-75", "assay": "Growth inhibition of human SNB75 cells assessed as cell viability at 0.001 uM incubated for 48 hrs by sulforhodamine B assay relative to control", "settings": "SNB-75, 48 h, read-out: Activity"}, "SF-268": {"system": "SF-268", "assay": "Growth inhibition of human SF268 cells incubated for 48 hrs by sulforhodamine B assay", "settings": "SF-268, 48 h", "method_in_brief": "(§1)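 NCI-60 five-dose SRB assay. Cells were exposed for 48 h to tenfold dilutions of 0.01, 0.1, 1, 10 and 100 µM, in RPMI 1640 with 5% FBS. Plates fixed with TCA at the time of drug addition served as the time-zero reference. GI50 is the concentration giving a 50% reduction in net growth. TGI is total growth inhibition. LC50 is a net 50% loss of the initial cells.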"}, "RXF 393": {"system": "RXF 393", "assay": "Growth inhibition of human RXF393 cells incubated for 48 hrs by sulforhodamine B assay", "settings": "RXF 393, 48 h", "method_in_brief": "as §1"}, "SK-MEL-2": {"system": "SK-MEL-2", "assay": "Growth inhibition of human SK-MEL-2 cells assessed as cell viability at 0.1 uM incubated for 48 hrs by sulforhodamine B assay", "settings": "SK-MEL-2, 48 h, read-out: Activity"}, "SNB-75 [2]": {"system": "SNB-75", "assay": "Growth inhibition of human SNB75 cells assessed as cell viability at 100 uM incubated for 48 hrs by sulforhodamine B assay", "settings": "SNB-75, 48 h, read-out: Activity"}, "BT-549": {"system": "BT-549", "assay": "Growth inhibition of human BT549 cells assessed as cell viability at 0.1 uM incubated for 48 hrs by sulforhodamine B assay", "settings": "BT-549, 48 h, read-out: Activity"}, "SNB-19": {"system": "SNB-19", "assay": "Growth inhibition of human SNB19 cells assessed as cell viability at 100 uM incubated for 48 hrs by sulforhodamine B assay", "settings": "SNB-19, 48 h, read-out: Activity"}, "SF-295": {"system": "SF-295", "assay": "Growth inhibition of human SF295 cells assessed as cell viability at 0.001 uM incubated for 48 hrs by sulforhodamine B assay relative to control", "settings": "SF-295, 48 h, read-out: Activity"}, "HCT-15": {"system": "HCT-15", "assay": "Growth inhibition of human HCT15 cells assessed as cell viability at 0.1 uM incubated for 48 hrs by sulforhodamine B assay", "settings": "HCT-15, 48 h, read-out: Activity"}, "PC-3 [3]": {"system": "PC-3", "assay": "Growth inhibition of human PC3 cells incubated for 48 hrs by sulforhodamine B assay", "settings": "PC-3, 48 h", "method_in_brief": "as §1"}, "COLO 205": {"system": "COLO 205", "assay": "Growth inhibition of human COLO205 cells assessed as cell viability at 0.1 uM incubated for 48 hrs by sulforhodamine B assay", "settings": "COLO 205, 48 h, read-out: Activity"}, "SR": {"system": "SR", "assay": "Growth inhibition of human SR cells assessed as cell viability at 0.001 uM incubated for 48 hrs by sulforhodamine B assay relative to control", "settings": "read-out: Activity"}, "SW-620": {"system": "SW-620", "assay": "Growth inhibition of human SW620 cells assessed as cell viability at 1 uM incubated for 48 hrs by sulforhodamine B assay", "settings": "SW-620, 48 h, read-out: Activity"}, "SK-MEL-28": {"system": "SK-MEL-28", "assay": "Growth inhibition of human SK-MEL-28 cells incubated for 48 hrs by sulforhodamine B assay", "settings": "SK-MEL-28, 48 h", "method_in_brief": "as §1"}, "NCI-H522 [4]": {"system": "NCI-H522", "assay": "Growth inhibition of human NCI-H522 cells assessed as cell viability at 0.001 uM incubated for 48 hrs by sulforhodamine B assay relative to control", "settings": "NCI-H522, 48 h, read-out: Activity"}, "LOX IMVI": {"system": "LOX IMVI", "assay": "Growth inhibition of human LOXIMVI cells incubated for 48 hrs by sulforhodamine B assay", "method_in_brief": "(§2)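 NCI-60 five-dose SRB assay in RPMI 1640 with 5% FBS, 37 °C, 5% CO2. Compound given at five tenfold dilutions, 0.01–100 µM, for 48 h. Adherent cells fixed with TCA, suspension cells with 16% final TCA. Bound SRB read at 515 nm and growth calculated against time-zero and untreated controls. GI50 taken from dose–response curves as the concentration giving a 50% decrease in net cell growth.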"}, "CCRF-CEM": {"system": "CCRF-CEM", "assay": "Growth inhibition of human CCRF-CEM cells assessed as cell viability at 1 uM incubated for 48 hrs by sulforhodamine B assay", "settings": "read-out: Activity"}, "MDA-MB-435": {"system": "MDA-MB-435", "assay": "Growth inhibition of human MDA-MB-435 cells assessed as cell viability at 1 uM incubated for 48 hrs by sulforhodamine B assay", "settings": "MDA-MB-435, 48 h, read-out: Activity"}, "UACC-257": {"system": "UACC-257", "assay": "Growth inhibition of human UACC257 cells assessed as cell viability at 100 uM incubated for 48 hrs by sulforhodamine B assay", "settings": "UACC-257, 48 h, read-out: Activity"}, "HT-29": {"system": "HT-29", "assay": "Growth inhibition of human HT-29 cells assessed as cell viability at 0.1 uM incubated for 48 hrs by sulforhodamine B assay", "settings": "HT-29, 48 h, read-out: Activity"}, "DU-145": {"system": "DU-145", "assay": "Growth inhibition of human DU145 cells assessed as cell viability at 0.001 uM incubated for 48 hrs by sulforhodamine B assay relative to control", "settings": "DU-145, 48 h, read-out: Activity"}, "NCI-H522 [5]": {"system": "NCI-H522", "assay": "Growth inhibition of human NCI-H522 cells assessed as cell viability at 100 uM incubated for 48 hrs by sulforhodamine B assay", "settings": "NCI-H522, 48 h, read-out: Activity"}, "NCI-H226": {"system": "NCI-H226", "assay": "Growth inhibition of human NCI-H226 cells assessed as cell viability at 1 uM incubated for 48 hrs by sulforhodamine B assay", "settings": "NCI-H226, 48 h, read-out: Activity"}, "NCI-H23": {"system": "NCI-H23", "assay": "Growth inhibition of human NCI-H23 cells incubated for 48 hrs by sulforhodamine B assay", "settings": "NCI-H23, 48 h", "method_in_brief": "as §2"}, "PC-3 [6]": {"system": "PC-3", "assay": "Growth inhibition of human PC3 cells assessed as cell viability at 0.1 uM incubated for 48 hrs by sulforhodamine B assay", "settings": "PC-3, 48 h, read-out: Activity"}, "[7]": {"settings": "read-out: LC50 (the source's name)"}, "[8]": {"settings": "read-out: pLC50 (the source's name) (converted)"}}, "data": [{"compound": "CC1=C(C(=O)OCc2ccccc2)C(c2ccc3c(c2)OCO3)n2c(nc3ccccc32)N1", "note": "(racemic)", "values": [{"measurement": "viability at 0.001 µM", "setting": "SNB-75 [1]", "value": 61, "unit": "%"}, {"measurement": "GI50", "setting": "SF-268; read-out: GI50", "value": 0.51, "unit": "µM"}, {"measurement": "LC50", "setting": "SF-268; read-out: LC50", "value": "> 100", "unit": "µM"}, {"measurement": "TGI", "setting": "SF-268; read-out: TGI", "value": "> 100", "unit": "µM"}, {"measurement": "GI50", "setting": "SF-268; read-out: pGI50 (converted)", "value": 0.513, "unit": "µM"}, {"measurement": "LC50", "setting": "SF-268; read-out: pLC50 (converted)", "value": "> 100", "unit": "µM"}, {"measurement": "TGI", "setting": "SF-268; read-out: pTGI", "value": "> 100", "unit": "µM"}, {"measurement": "GI50", "setting": "RXF 393; read-out: GI50", "value": 0.31, "unit": "µM"}, {"measurement": "CC50", "setting": "RXF 393; [7]", "value": "> 100", "unit": "µM"}, {"measurement": "TGI", "setting": "RXF 393; read-out: TGI", "value": "> 100", "unit": "µM"}, {"measurement": "GI50", "setting": "RXF 393; read-out: pGI50 (converted)", "value": 0.302, "unit": "µM"}, {"measurement": "CC50", "setting": "RXF 393; [8]", "value": "> 100", "unit": "µM"}, {"measurement": "TGI", "setting": "RXF 393; read-out: pTGI", "value": "> 100", "unit": "µM"}, {"measurement": "viability at 0.1 µM", "setting": "SK-MEL-2", "value": 101, "unit": "%"}, {"measurement": "viability at 100 µM", "setting": "SNB-75 [2]", "value": -24, "unit": "%"}, {"measurement": "viability at 0.1 µM", "setting": "BT-549", "value": 87, "unit": "%"}, {"measurement": "viability at 100 µM", "setting": "SNB-19", "value": 28, "unit": "%"}, {"measurement": "viability at 0.001 µM", "setting": "SF-295", "value": 87, "unit": "%"}, {"measurement": "viability at 0.1 µM", "setting": "HCT-15", "value": 84, "unit": "%"}, {"measurement": "GI50", "setting": "PC-3 [3]; read-out: GI50", "value": 0.55, "unit": "µM"}, {"measurement": "CC50", "setting": "PC-3 [3]; [7]", "value": "> 100", "unit": "µM"}, {"measurement": "TGI", "setting": "PC-3 [3]; read-out: TGI", "value": "> 100", "unit": "µM"}, {"measurement": "GI50", "setting": "PC-3 [3]; read-out: pGI50 (converted)", "value": 0.55, "unit": "µM"}, {"measurement": "CC50", "setting": "PC-3 [3]; [8]", "value": "> 100", "unit": "µM"}, {"measurement": "TGI", "setting": "PC-3 [3]; read-out: pTGI", "value": "> 100", "unit": "µM"}, {"measurement": "viability at 0.1 µM", "setting": "COLO 205", "value": 101, "unit": "%"}, {"measurement": "viability at 0.001 µM", "setting": "SR", "value": 84, "unit": "%"}, {"measurement": "viability at 1 µM", "setting": "SW-620", "value": 23, "unit": "%"}, {"measurement": "GI50", "setting": "SK-MEL-28; read-out: GI50", "value": "> 100", "unit": "µM"}, {"measurement": "LC50", "setting": "SK-MEL-28; read-out: LC50", "value": "> 100", "unit": "µM"}, {"measurement": "TGI", "setting": "SK-MEL-28; read-out: TGI", "value": "> 100", "unit": "µM"}, {"measurement": "GI50", "setting": "SK-MEL-28; read-out: pGI50 (converted)", "value": "> 100", "unit": "µM"}, {"measurement": "LC50", "setting": "SK-MEL-28; read-out: pLC50 (converted)", "value": "> 100", "unit": "µM"}, {"measurement": "TGI", "setting": "SK-MEL-28; read-out: pTGI", "value": "> 100", "unit": "µM"}, {"measurement": "viability at 0.001 µM", "setting": "NCI-H522 [4]", "value": 78, "unit": "%"}, {"measurement": "GI50", "setting": "LOX IMVI; read-out: GI50", "value": 0.55, "unit": "µM"}, {"measurement": "LC50", "setting": "LOX IMVI; read-out: LC50", "value": "> 100", "unit": "µM"}, {"measurement": "TGI", "setting": "LOX IMVI; read-out: TGI", "value": "> 100", "unit": "µM"}, {"measurement": "GI50", "setting": "LOX IMVI; read-out: pGI50 (converted)", "value": 0.55, "unit": "µM"}, {"measurement": "LC50", "setting": "LOX IMVI; read-out: pLC50 (converted)", "value": "> 100", "unit": "µM"}, {"measurement": "TGI", "setting": "LOX IMVI; read-out: pTGI", "value": "> 100", "unit": "µM"}, {"measurement": "viability at 1 µM", "setting": "CCRF-CEM", "value": 19, "unit": "%"}, {"measurement": "viability at 1 µM", "setting": "MDA-MB-435", "value": -39, "unit": "%"}, {"measurement": "viability at 100 µM", "setting": "UACC-257", "value": 46, "unit": "%"}, {"measurement": "viability at 0.1 µM", "setting": "HT-29", "value": 99, "unit": "%"}, {"measurement": "viability at 0.001 µM", "setting": "DU-145", "value": 102, "unit": "%"}, {"measurement": "viability at 100 µM", "setting": "NCI-H522 [5]", "value": -8, "unit": "%"}, {"measurement": "viability at 1 µM", "setting": "NCI-H226", "value": 66, "unit": "%"}, {"measurement": "GI50", "setting": "NCI-H23; read-out: GI50", "value": 31.8, "unit": "µM"}, {"measurement": "LC50", "setting": "NCI-H23; read-out: LC50", "value": "> 100", "unit": "µM"}, {"measurement": "TGI", "setting": "NCI-H23; read-out: TGI", "value": "> 100", "unit": "µM"}, {"measurement": "GI50", "setting": "NCI-H23; read-out: pGI50 (converted)", "value": 31.6, "unit": "µM"}, {"measurement": "LC50", "setting": "NCI-H23; read-out: pLC50 (converted)", "value": "> 100", "unit": "µM"}, {"measurement": "TGI", "setting": "NCI-H23; read-out: pTGI", "value": "> 100", "unit": "µM"}, {"measurement": "viability at 0.1 µM", "setting": "PC-3 [6]", "value": 91, "unit": "%"}]}]}
